Screens: PubChem BioAssay, The Scripps Research Institute Molecular Screening Center
Shown are actives, neighbours in structure and some others; about 2.2% of the full set was active somewhere.
CHRM5 antagonist: CHRM5 antagonism in calcium assay | P08912 | CHO-hM5 cells, Fluo-8 calcium fluorescence, ACh EC80 | inhibition, % at 3 µM | 0.59% of 360,000 active;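 active = inhibition above a per-plate cutoff, the mean of that plate's test compounds plus 3 SD, cut at about 27% in these data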;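 note: 0% = acetylcholine EC80 with DMSO and 100% = DMSO without agonist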
Target sequence (P08912 whole entry, looked up): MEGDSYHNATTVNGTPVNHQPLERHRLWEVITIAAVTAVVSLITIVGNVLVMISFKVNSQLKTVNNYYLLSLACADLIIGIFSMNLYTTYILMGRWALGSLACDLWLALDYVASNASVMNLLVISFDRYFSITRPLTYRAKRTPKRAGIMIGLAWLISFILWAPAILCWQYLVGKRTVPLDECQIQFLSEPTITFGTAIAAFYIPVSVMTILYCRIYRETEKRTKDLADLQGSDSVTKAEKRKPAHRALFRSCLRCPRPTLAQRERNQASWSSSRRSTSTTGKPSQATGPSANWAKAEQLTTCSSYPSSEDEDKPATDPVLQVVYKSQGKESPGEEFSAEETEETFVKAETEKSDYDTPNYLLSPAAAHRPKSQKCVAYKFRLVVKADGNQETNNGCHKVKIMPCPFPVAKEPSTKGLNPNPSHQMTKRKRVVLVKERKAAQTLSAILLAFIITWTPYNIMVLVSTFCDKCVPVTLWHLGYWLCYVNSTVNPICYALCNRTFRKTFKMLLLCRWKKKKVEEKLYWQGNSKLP
M1 ag: human M1 muscarinic receptor agonism | P11229 | 0.33% of 360,000 active | activation, % at 3 µM | AID 588814 | CHO-K1 hM1, Fluo-8 calcium fluorescence, agonist mode; 0% DMSO, 100% acetylcholine EC100;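 active = activation above the run's mean compound activation plus 3 SD, cut at about 16% in these data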;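 note: peak over basal fluorescence ratio within a 140 s kinetic read after compound addition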
M5 ag: CHRM5 agonism in calcium assay | CHO-K1 hM5 cells, Fluo-8 calcium fluorescence; 0% DMSO wells, 100% maximal acetylcholine response | activation, % at 3 µM | AID 624037 | 0.19% of 360,000 active | P08912;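 active = activation above the run's mean over test compounds plus 3 SD, cut at about 23% in these data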;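 note: signal is peak over basal fluorescence ratio across the kinetic read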
CHRM1 PAM: potentiates human M1 receptor response to acetylcholine; activation, % at 3 µM; CHO-K1 hM1, Fluo-8 calcium fluorescence, ACh EC20; 0% = ACh EC20, 100% = maximal ACh; 0.088% of 360,000 active; AID 588819; P11229; in the data active = activation above about 19%, passing the limit was not always enough
CHRM5 PAM: CHRM5 positive allosteric modulation; AID 624038; CHO-K1 hM5, Fluo-8 calcium, ACh EC20 PAM; 0% = ACh EC20, 100% = ACh EC100; 0.3% of 360,000 active; P08912; activation, % at 3 µM;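 active = activation above the run cutoff, the mean activation of all test compounds plus 3 SD, cut at about 18% in these data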
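Test system: CHO-K1 hM5 cells / Doses: single-point, 3 µM nominal / Times: Post-acetylcholine fluorescence recording 140 s / Technique: Fluo-8 calcium fluorescence / Measure: Max/basal fluorescence ratio as % of EC20–EC100 ACh window / Benchmarks: low control EC20 acetylcholine (0%), high control EC100 acetylcholine (100%) / Replicates: one well per compound, no replicates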
CHRM1 antagonist: blocks human M1 muscarinic receptor; P11229; CHO-K1 hM1, Fluo-8 calcium fluorescence, ACh EC80 antagonist; inhibition, % at 3 µM; AID 588852; 1.3% of 360,000 active;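 active = percent inhibition above its own plate's cutoff, namely the mean of that plate's compound wells plus 3 SD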;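 note: peak over basal fluorescence ratio during 140 s after agonist addition; 0% = ACh EC80 plus DMSO and 100% = DMSO alone without agonist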
Active calls of the source: *; nt = not tested or not shown.

SMILES	CHRM5 antagonist	M1 ag	M5 ag	CHRM1 PAM	CHRM5 PAM	CHRM1 antagonist
O=C(OCC(=O)c1c[nH]c2ccccc12)c1cccc([N+](=O)[O-])c1	9.9	-1.6	0.4	-2.7	-7.7	3.8
Nc1c(C(=O)Nc2nccs2)sc2nc(-c3cccs3)cc(C(F)(F)F)c12	34.5*	28.4*	22.0	-5.1	-11.5	36.8*
COCc1ccc(C(=O)N(C)CC2CCCN(CCc3ccc(OC)cc3)C2)o1 (stereo unspecified)	6.8	-5.0	-9.5	-22.1	-7.2	52.1*
COc1ccc(C(=O)C=Cc2ccc3c(c2)OCO3)cc1OC	1.4	-3.4	-0.3	6.4	0.2	-17.0
Cc1ccc(C(NC(=O)C2CCN(CCOc3ccccc3)CC2)c2ccccn2)cc1 (stereo unspecified)	9.3	-8.6	-3.0	-23.5	-18.8	33.3*
O=C1Nc2ccc(Br)cc2C12NNc1ccccc1O2 (stereo unspecified)	31.4*	9.9	22.5	-1.0	-13.2	19.8
CC(=O)Nc1ccc(C(=O)OCCc2ccccc2)cc1	0.4	10.7	-0.3	-3.8	1.1	1.0
O=C(c1cc(=O)[nH]c2ccccc12)N1CCN(S(=O)(=O)c2ccc(Cl)cc2)CC1	27.1*	-0.8	3.9	-9.7	-29.4	22.7
CC1=C(C(=O)Nc2ccccc2)C(c2ccco2)C(C#N)=C(SCC(=O)OC(C)C)N1 (stereo unspecified)	13.8	-1.0	-0.5	-9.8	-17.5	32.6*
CN(C)CCCOc1ccc2c(c1)Sc1ccccc1CC2=O	3.2	24.2*	-5.5	-0.5	-1.6	-1.6
CC(C)(C)OC(=O)CNC(=O)c1nc[nH]c1C(=O)NCc1ccc(CNC(=O)OC(C)(C)C)cc1	19.7	-1.8	9.6	-24.5	-36.2	34.2*
O=S(=O)(Nc1ccncc1)c1cc(Cl)c(Cl)cc1Cl	3.5	-1.2	5.3	16.5	-2.4	-14.4
C[C@@H]1CC[C@H](O)/C=C/C(=O)O[C@H](C)CC[C@H](O)/C=C/C(=O)O1	4.8	6.4	36.9*	-0.5	-10.5	-4.1
O=C(Nc1cccc(C(F)(F)F)c1)C1CCN(S(=O)(=O)c2ccc(N3CCCC3=O)cc2)CC1	36.9*	1.6	1.9	-7.8	-13.9	33.1
Cc1cc2nc3c(=O)n(CCc4ccccc4)c(=O)[nH]c3nc2cc1N	5.5	9.7	31.9*	0.3	-6.7	10.4
CN1OC[C@@H]2CN(C(=O)CCc3ccccc3)[C@H](c3cccc(-c4ccc(C#N)cc4)c3)C[C@@H]21	-7.1	-5.7	-0.6	1.7	1.8	-5.4
O=C(c1ccccc1)N1CCN2C(=O)c3ccccc3C12c1ccc(Cl)cc1 (stereo unspecified)	6.3	-3.7	-11.4	-4.2	-14.2	2.3
O=C(Nc1ccc(OC(F)F)c(Cl)c1)c1ccccn1	-11.1	-4.6	-2.2	13.6	16.5	-21.8
Nc1ccccc1SC1CC(=O)N(c2ccc3c(c2)OCCO3)C1=O (stereo unspecified)	3.2	-2.9	9.0	-2.6	-9.2	8.5
CN1C(=O)/C(=C/c2ccccc2OCc2cccc(F)c2)N(C)C1=S	44.9*	-4.8	-5.3	-21.8	-18.2	99.6*
C=CCn1c(=O)[nH]c2nc3cc(N=CN(C)C)c(C)cc3nc2c1=O	7.9	3.8	3.8	2.7	-3.4	-7.5
N#CC1=C(N)OC2=C(C(=O)CCC2)C1c1cc2c(cc1Br)OCO2 (stereo unspecified)	17.3	-8.3	-9.5	-11.2	-5.3	30.2*
Cc1ccc(C2(C)NC(=O)N(CC(=O)N3CCc4ccccc43)C2=O)cc1 (stereo unspecified)	10.3	29.2*	23.1	7.5	-13.1	-17.0
Cc1noc(C)c1COc1ccccc1C(=O)NCc1ccccc1Cl	98.9*	-2.5	0.4	2.5	-37.6	-1.6
CC(C)NC(=O)Cn1cc(C(=O)C2CC2)c2ccccc21	-3.6	-3.6	-1.5	4.7	6.3	-9.3
SMILES	CHRM5 antagonist	M1 ag	M5 ag	CHRM1 PAM	CHRM5 PAM	CHRM1 antagonist
CCOc1ccccc1NC(=O)c1cc(C(=O)Nc2ccccc2OCC)cc(N2C(=O)CCC2=O)c1	29.1*	-3.9	-1.3	-9.1	-16.8	11.6
CC(C)N(C(=O)CSc1nc2ccccc2n1Cc1ccc(F)cc1)C(C)C	13.4	-3.2	-14.6	-18.1	-54.7	32.3*
CCOC(=O)c1ccc(NC(=S)N2CCN(CCO)CC2)cc1	8.5	-5.6	-1.0	-7.2	-5.0	11.1
CNC(=O)CSc1nnc(-c2ccco2)n1-c1ccccc1OC	-14.5	4.0	3.8	24.6*	10.3	-25.5
Cc1ccc(S(=O)(=O)NN)c(C)c1N1CCCC1=O	5.7	-2.5	0.4	2.8	3.3	-4.4
CC(C)CC(=O)Nc1nc2ccc(S(=O)(=O)N3CCOCC3)cc2s1	-7.6	-2.0	0.5	2.8	19.1*	7.2
Cc1cccc(C(=O)NC(=S)NNC(=O)c2cccs2)c1	11.3	19.2*	5.7	-10.2	-7.7	-0.9
CN(C)C=Nc1ccc2nc3c(cc2c1)[nH]c1ccccc13	10.0	-3.9	-2.8	9.6	-1.0	-9.8
CCOC(=O)C1=C(CC)Nc2ccccc2N=C1NC(=O)c1cc(C)on1	12.2	-3.8	6.0	-9.2	-20.6	12.1
O=C(NC1CCCC1)C(c1ccccc1)n1c(-c2ccc3c(c2)CCO3)nc2ccccc21 (stereo unspecified)	9.6	nt	-2.6	nt	-7.6	nt
O=C(COC(=O)c1cccs1)NCC1CCCO1 (stereo unspecified)	-0.1	-2.4	-0.1	-3.0	1.6	13.6
CCC(=O)Nc1c(-c2ccc3ccccc3c2)nc2ccccn12	-7.0	-6.0	-0.9	9.7	4.5	-19.7
O=C(N/N=C/C(Br)=C\c1ccccc1)c1cccs1	-29.2	-0.2	6.5	8.1	22.8*	-12.8
Cc1ccc(C(=O)N[C@H](C(=O)Nc2sccc2C(N)=O)C(C)C)cc1	-9.1	-2.4	1.5	1.2	5.0	2.0
COc1cc(C=O)ccc1O	1.2	-4.2	1.2	4.9	-0.3	-7.6
COCCNC(=O)c1ccc(CN2CCc3ccccc3C2)cc1	-6.0	-12.9	-1.7	-1.3	3.7	-1.1
CCOC(=O)C1=C(C)N(C)C(C)=C(C(=O)OCC)C1c1ccc(Cl)cc1	13.5	-9.7	-10.1	-8.4	-12.3	-5.1
CC1=NN(C(N)=S)C(C)(C)C1	15.2	0.2	0.3	0.1	-8.6	-3.1
Cc1ccccc1OCc1nc2ccccc2c(=O)n1NC(=O)c1ccco1	-5.2	17.6*	17.6	3.9	-7.1	-31.0
COc1ccc(C2=NOC(Cn3c(Cc4ccc(Cl)cc4)nc4c3c(=O)n(C)c(=O)n4C)C2)cc1 (stereo unspecified)	-2.1	0.2	-1.4	-9.0	-1.9	30.9*
O=C(c1sccc1-c1ccccc1)N1CCN(S(=O)(=O)c2ccccc2)CC1	-14.2	-5.0	-3.7	-7.9	-0.5	9.0
Cn1nc(C(F)(F)F)c(-c2cccc(C(F)(F)F)c2)c1NC(=O)Nc1ccc(F)cc1	34.3*	3.2	3.1	-19.0	-26.4	37.6*
COc1ccccc1NC(=O)CSc1nnc(-c2ccncc2)o1	-2.6	-0.3	-1.5	3.3	22.8*	-4.5
